Measured values reported in paper PMC3878182 (Xenobiotica; the fate of foreign compounds in biological …, 2013).

Tests used:
liver tissue slices [1] = experiment: Enantioselective analysis; type: in vitro ADME, Sprague-Dawley rats; conditions: for Enantiomeric enrichment: liver slices from PB- and DEX-treated male and female rats incubated with racemic PCB 136
In short: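 Liver slices from PB- or DEX-pretreated rats, two per vial in 2 mL K-H buffer, were incubated with racemic test compound (final 5 μM, from DMSO) for 2 h at 37 °C under 5% CO2/95% air in a dynamic system. Triplicate incubations were run per animal. Hydroxylated metabolites were methylated; atropisomers were separated on Chirasil-Dex (5-OH) or Cyclosil-B (4-OH) columns. EF = Area E(2)/(Area E(1) + Area E(2)).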

ryanodine receptor (RyR) = conditions: enantioselective; ref Pessah et al., 2009; cited from earlier work
[2] = Effect of inducer treatment on body and liver weights of rats; type: in vivo, Sprague-Dawley rats; conditions: i.p. inducer treatment
liver tissue slices [3] = experiment: Liver slice viability; type: cell-based, Sprague-Dawley rats; conditions: 2 h
In short: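 Liver slices came from adult rats, either naive or pretreated with PB or DEX, taken 24 h after the last dose into cold Krebs-Henseleit buffer, pH 7.5. Two slices per vial in 2 mL buffer received test compound (final 5 μM) or DMSO, 2 h, 37 °C, 5 % CO2/95 % air. LDH in medium and homogenate gave % release = A1×D1/(A1×D1+A2×D2); viable was <30 %.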

CYP1A2 = experiment: Hepatic P450 transcript levels; type: in vivo, Sprague-Dawley rats
[4] = system: hippocampal slice cultures; experiment: Propidium iodide; type: cell-based, Sprague Dawley rats (PND4 pups); conditions: glutamate 20 mM, positive control, 3 d exposure
[5] = system: hippocampal slice cultures; experiment: LDH release in hippocampal slice cultures; type: cell-based, Sprague Dawley rats (PND4 pups); conditions: ethanol 200 mM, 14 d exposure
In short: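 Hippocampi from PND4 pups of timed-pregnant Sprague Dawley rats were cultured as slices. From 5 DIV, racemic test compound or vehicle (0.1 % DMSO) was added to 1 mL medium, renewed every 2 days for 14 days. LDH release was measured with a membrane-integrity fluorescence kit. Mean ± SEM, n = 2 wells per group.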

liver tissue slices [6] = experiment: Formation of hydroxylated PCB 136 metabolites in liver tissue slices; type: in vitro ADME, Sprague-Dawley rats; conditions: for Metabolite formation, slices / Metabolite formation, medium: 2 h; for Metabolite as percent of ΣOH-PCB: slices plus medium
[7] = DEX-treated female rats, PCB 136 5 μM (10 nmol)
[8] = DEX-treated female rats, PCB 136 5 μM
[9] = DEX-treated male rats, PCB 136 5 μM (10 nmol)
[10] = DEX-treated male rats, PCB 136 5 μM
[11] = PB-treated female rats, PCB 136 5 μM (10 nmol)
[12] = PB-treated female rats, PCB 136 5 μM
[13] = PB-treated male rats, PCB 136 5 μM (10 nmol)
[14] = PB-treated male rats, PCB 136 5 μM (10 nmol), ND, not detected
[15] = PB-treated male rats, PCB 136 5 μM
[16] = naïve control (CTL) female rats, PCB 136 5 μM (10 nmol), ND, not detected
[17] = naïve control (CTL) female rats, PCB 136 5 μM, ND, not detected
[18] = naïve control (CTL) female rats
[19] = naïve control (CTL) male rats, PCB 136 5 μM (10 nmol), ND, not detected
[20] = naïve control (CTL) male rats, PCB 136 5 μM, ND, not detected

Compound	Enantiomeric enrichment (liver tissue slices [1])	Metabolite formation, slices (liver tissue slices [6]; [7])	Metabolite formation, slices (liver tissue slices [6]; [8])	Metabolite as percent of ΣOH-PCB (liver tissue slices [6]; DEX-treated female rats)	Metabolite formation, slices (liver tissue slices [6]; [9])	Metabolite formation, slices (liver tissue slices [6]; [10])	Metabolite as percent of ΣOH-PCB (liver tissue slices [6]; DEX-treated male rats)	Metabolite formation, slices (liver tissue slices [6]; [11])	Metabolite formation, slices (liver tissue slices [6]; [12])	Metabolite as percent of ΣOH-PCB (liver tissue slices [6]; PB-treated female rats)	Metabolite formation, slices (liver tissue slices [6]; [13])	Metabolite formation, slices (liver tissue slices [6]; [15])	Metabolite as percent of ΣOH-PCB (liver tissue slices [6]; PB-treated male rats)	other results
Clc1ccc(Cl)c(-c2c(Cl)ccc(Cl)c2Cl)c1Cl [(−)-PCB 136]	slightly enriched	–	–	–	–	–	–	–	–	–	–	–	–	Sensitization of RyR (ryanodine receptor (RyR)): active
C[C@@H]1C[C@H]2[C@@H]3CCC4=CC(=O)C=C[C@]4(C)[C@@]3(F)[C@@H](O)C[C@]2(C)[C@@]1(O)C(=O)CO [Dexamethasone (DEX), dexamethasone]	–	–	–	–	–	–	–	–	–	–	–	–	–	Liver weight ([2]; female rats): 12.1 ± 0.2 g; Percent change in body weight ([2]; female rats): −12.0 ± 4.4 %; Liver weight ([2]; male rats): 16.8 ± 0.6 g; Percent change in body weight ([2]; male rats): −17.0 ± 0.7 %; LDH release (liver tissue slices [3]; liver tissue slices from DEX pretreated female rats): 19.6 ± 10.4%; LDH release (liver tissue slices [3]; liver tissue slices from DEX pretreated male rats): 10.4 ± 3.6%; CYP1A2 transcript level vs CTL (CYP1A2; liver slices from female rats): not significantly changed; CYP1A2 transcript level vs CTL (CYP1A2; liver slices from male rats): not changed
Oc1cc(Cl)c(-c2c(Cl)ccc(Cl)c2Cl)c(Cl)c1Cl [E(1)-4-OH-PCB]	enriched	–	–	–	–	–	–	–	–	–	–	–	–	–
N[C@@H](CCC(=O)O)C(=O)O [glutamate, reference compound]	–	–	–	–	–	–	–	–	–	–	–	–	–	PI uptake [4]: significantly increased PI uptake
Oc1cc(Cl)c(Cl)c(-c2c(Cl)ccc(Cl)c2Cl)c1Cl [E(2)-5-OH-PCB]	enriched to a similar extent	–	–	–	–	–	–	–	–	–	–	–	–	–
CCO [ethanol, reference compound]	–	–	–	–	–	–	–	–	–	–	–	–	–	LDH release relative to vehicle controls [5]: significantly increased LDH release
Oc1c(O)c(Cl)c(-c2c(Cl)ccc(Cl)c2Cl)c(Cl)c1Cl [4,5-diOH-PCB 136, 2,2′,3,3′,6,6′-hexachlorobiphenyl-4,5-diol]	–	3 ± 1 pmol	0.1 ± 0.0 ng/mg protein	1.3 ± 0.3%	6 ± 2 pmol	0.1 ± 0.0 ng/mg protein	0.9 ± 0.3%	6 ± 3 pmol	0.1 ± 0.1 ng/mg protein	1.0 ± 0.4%	32 ± 15 pmol	0.6 ± 0.3 ng/mg protein	5.6 ± 3.6%	Metabolite formation, medium (liver tissue slices [6]; [14]): 24 ± 34 pmol; Metabolite level in tissue slices (liver tissue slices [6]; tissue slices from CTL rats): below the detection limit
Oc1cc(Cl)c(-c2c(Cl)ccc(Cl)c2Cl)c(Cl)c1Cl [4-OH-PCB 136, 2,2′,3,3′,6,6′-hexachlorobiphenyl-4-ol]	–	24 ± 19 pmol	0.5 ± 0.3 ng/mg protein	7.7 ± 3.5%	26 ± 5 pmol	0.4 ± 0.1 ng/mg protein	4.3 ± 0.7%	30 ± 4 pmol	0.7 ± 0.0 ng/mg protein	5.8 ± 1.0%	15 ± 5 pmol	0.3 ± 0.1 ng/mg protein	1.5 ± 0.2%	4-OH-PCB 136 levels relative to 5-OH-PCB 136 levels (times higher) (liver tissue slices [6]; liver slices from female CTL rats): approximately 3 times; Metabolite formation, slices (liver tissue slices [6]; [16]): 33 ± 4 pmol; Metabolite formation, slices (liver tissue slices [6]; [17]): 0.7 ± 0.1 ng/mg protein; Metabolite as percent of ΣOH-PCB (liver tissue slices [6]; [18]): 75 ± 16%; Metabolite formation, slices (liver tissue slices [6]; [19]): 60 ± 30 pmol; Metabolite formation, slices (liver tissue slices [6]; [20]): 1.0 ± 0.5 ng/mg protein; Metabolite as percent of ΣOH-PCB (liver tissue slices [6]; naïve control (CTL) male rats): 57 ± 5%
Oc1cc(Cl)c(Cl)c(-c2c(Cl)ccc(Cl)c2Cl)c1Cl [5-OH-PCB 136, 2,2′,3,3′,6,6′-hexachlorobiphenyl-5-ol]	–	240 ± 110 pmol	4.9 ± 1.1 ng/mg protein	91 ± 4%	495 ± 95 pmol	7.7 ± 1.2 ng/mg protein	95 ± 1%	490 ± 100 pmol	11 ± 1.3 ng/mg protein	93 ± 1%	900 ± 220 pmol	16.0 ± 2.0 ng/mg protein	93 ± 4%	Metabolite formation, medium (liver tissue slices [6]; DEX-treated male rats, PCB 136 5 μM (10 nmol), ND, not detected): 80 ± 37 pmol; Metabolite formation, medium (liver tissue slices [6]; [14]): 115 ± 22 pmol; Metabolite formation, slices (liver tissue slices [6]; [16]): 12 ± 10 pmol; Metabolite formation, slices (liver tissue slices [6]; [17]): 0.3 ± 0.2 ng/mg protein; Metabolite as percent of ΣOH-PCB (liver tissue slices [6]; [18]): 25 ± 16%; Metabolite formation, slices (liver tissue slices [6]; [19]): 50 ± 10 pmol; Metabolite formation, slices (liver tissue slices [6]; [20]): 0.7 ± 0.2 ng/mg protein; Metabolite as percent of ΣOH-PCB (liver tissue slices [6]; naïve control (CTL) male rats): 43 ± 5%; Enantiomeric fraction (EF) (liver tissue slices [1]; liver slices from PB- and DEX-treated male and female rats, racemic PCB 136 5 μM, 2 h, EF = Area E(2)/(Area E(1) + Area E(2)), range over groups): 0.69–0.74
